Test results: PMC5984530 (Proceedings of the National Academy of Sciences of the …, 2018)
Changes are numbered by the printed parent chain. One block for each compound: values may come before it.

Assays:
[1] = molecular target: T1, CHS_H1 (Humulus lupulus, UniProt Q9FEY5); test: In vitro chalcone synthase assay, kinetic parameters, CHS_H1 alone; assay type: biochemical; conditions: 2 μg CHS_H1; other substrate fixed: 150 μM malonyl-CoA or 40 μM p-coumaroyl-CoA
T1 sequence (Q9FEY5 1-389): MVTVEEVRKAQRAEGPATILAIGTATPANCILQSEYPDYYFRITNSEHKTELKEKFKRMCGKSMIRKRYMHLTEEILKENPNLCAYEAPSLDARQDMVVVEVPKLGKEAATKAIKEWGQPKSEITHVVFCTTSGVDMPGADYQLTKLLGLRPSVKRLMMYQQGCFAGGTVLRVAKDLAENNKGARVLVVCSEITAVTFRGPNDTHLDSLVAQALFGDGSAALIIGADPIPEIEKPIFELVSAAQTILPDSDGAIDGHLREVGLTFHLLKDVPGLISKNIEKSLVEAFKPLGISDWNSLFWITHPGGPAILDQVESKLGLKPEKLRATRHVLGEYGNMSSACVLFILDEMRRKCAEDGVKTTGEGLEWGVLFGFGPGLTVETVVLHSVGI
How it was run: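 Purified recombinant CHS_H1 (2 μg) was run in standard reactions: 50 mM Tris·HCl pH 7, 0.1 mg/mL BSA, 30 °C, 60 min. One substrate was fixed (40 μM p-coumaroyl-CoA or 150 μM malonyl-CoA) while the other was varied. Products were extracted and quantified. Apparent Km came from Hanes plots; n = 3, means ± SD.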

[2] = molecular target: T2, HlCHIL1 protein (Humulus lupulus, UniProt A0A2U7XUH7); test: Differential scanning fluorimetry; assay type: binding; conditions: for binding to CHIL1 protein (in words): wild-type HlCHIL1, differential scanning fluorimetry; for ΔTmmax: wild-type HlCHIL1, thermal shift dose-response
T2 sequence (A0A2U7XUH7 1-214): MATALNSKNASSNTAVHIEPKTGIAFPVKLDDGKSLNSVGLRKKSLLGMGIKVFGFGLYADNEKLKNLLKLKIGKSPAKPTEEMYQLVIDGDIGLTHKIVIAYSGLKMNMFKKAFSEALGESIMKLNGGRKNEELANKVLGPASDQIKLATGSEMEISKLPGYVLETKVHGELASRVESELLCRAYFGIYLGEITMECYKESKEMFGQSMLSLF
How it was run: (§1)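 Purified HlCHIL protein (wild-type or point mutant), 5 μM, was mixed with Protein Thermal Shift buffer and dye. Test ligand was serially diluted from 250 μM to 0.12 μM (12 points). Melting was followed on a real-time PCR instrument. Kd and ΔTmmax were fitted from the dose–response of thermal shift against ligand concentration.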

[3] = molecular target: T3, CHIL2 (Humulus lupulus, UniProt A0A2U7XUE3); test: Protein-metabolite interaction assay; assay type: binding; conditions: same incubation conditions, 8 h at 4 °C
T3 sequence (A0A2U7XUE3 1-209): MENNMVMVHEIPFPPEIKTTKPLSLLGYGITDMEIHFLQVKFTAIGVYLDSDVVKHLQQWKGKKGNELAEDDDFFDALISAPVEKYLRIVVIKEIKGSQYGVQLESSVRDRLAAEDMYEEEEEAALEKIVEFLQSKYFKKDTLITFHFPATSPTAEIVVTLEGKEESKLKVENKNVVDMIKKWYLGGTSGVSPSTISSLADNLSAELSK

[4] = molecular target: T4, CHIL1^V139F/A143F (Humulus lupulus, UniProt A0A2U7XUH7, A143F/V139F); assay type: binding; conditions: thermal shift dose-response
T4 sequence (A0A2U7XUH7 1-214 V139F/A143F): T2 sequence (A0A2U7XUH7 1-214) with V139F, A143F

[5] = molecular target: T5, CHIL1^A143F (Humulus lupulus, UniProt A0A2U7XUH7, A143F); test: Differential scanning fluorimetry binding assay with CHIL1 A143F mutant; conditions: thermal shift dose-response
T5 sequence (A0A2U7XUH7 1-214 A143F): T2 sequence (A0A2U7XUH7 1-214) with A143F
How it was run: as §1

[6] = molecular target: T6, His-tagged CHIL1 (Humulus lupulus, UniProt A0A2U7XUH7); test: Protein-metabolite interaction assay; assay type: binding
T6 sequence (A0A2U7XUH7 1-214): T2 sequence (A0A2U7XUH7 1-214)
How it was run: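 His-tagged CHIL1 was expressed in E. coli BL21 and purified by Ni-NTA. Protein (30 μg) was incubated for 8 h at 4 °C with yeast extract (about 200 μM N/NC, 5 μM DMX) in 50 mM Tris·HCl pH 7.5 with 20% methanol. Protein was captured on MagneHis Ni beads. Bead-bound and supernatant compounds were extracted with ethyl acetate and measured by LC-QQQ-MS/MS (MRM 341.0→165.0). Beads alone were the control; n = 3.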

[7] = molecular target: T7, CHIL1^V139F (Humulus lupulus, UniProt A0A2U7XUH7, V139F); test: Differential scanning fluorimetry binding assay with CHIL1 V139F mutant
T7 sequence (A0A2U7XUH7 1-214 V139F): T2 sequence (A0A2U7XUH7 1-214) with V139F
How it was run: as §1

SMILES: CC(C)=CCc1c(O)cc2c(c1O)C(=O)C[C@@H](c1ccc(O)cc1)O2 [6PN, 6-prenylnaringenin]
binding to CHIL1 protein (in words) [2]: no such binding could be detected

SMILES: CC(C)(COP(=O)(O)OP(=O)(O)OC[C@H]1O[C@@H](n2cnc3c(N)ncnc32)[C@H](O)[C@@H]1OP(=O)(O)O)[C@@H](O)C(=O)NCCC(=O)NCCSC(=O)CC(=O)O [Malonyl-CoA]
Kcat [1]: 0.24 ± 0.03 s^−1 × 10^−3
Km [1]: 10.1 ± 2.99 µM

SMILES: CC(C)=CCc1c(O)cc(O)c2c1O[C@H](c1ccc(O)cc1)CC2=O [8PN, 8-prenylnaringenin]
CHIL2-associated compound (in words) [3]: no CHIL2-associated DMX or 8PN were detected
binding to CHIL1 protein (in words) [2]: no such binding could be detected

SMILES: CC(C)=CCc1c(O)cc(O)c(C(=O)/C=C/c2ccc(O)cc2)c1O [DMX, demethylxanthohumol]
ΔTmmax [4]: 5.26 °C
CHIL2-associated compound (in words) [3]: no CHIL2-associated DMX or 8PN were detected
ΔTmmax [5]: 10.87 °C
Kd [2]: 25.1 µM
ΔTmmax [2]: 10.23 °C
enrichment of DMX levels by CHIL1 protein (bound vs solution) ([6]; incubation 8 h at 4 °C with yeast extract (DMX/6PN/8PN)): 14.2 fold
ratio of (DMX)/(total DMX) in CHIL1-bound chemical mixture ([6]; incubation 8 h at 4 °C, n = 3): 19.7%
ratio of (DMX)/(total DMX) in solution ([6]; supernatant, incubation 8 h at 4 °C): 1.39%
Kd [7]: 10 µM
ΔTmmax ([7]; CHIL1^V139F, thermal shift dose-response): 10.15 °C

The remaining lines, values ahead:

Kcat [1]: 0.21 ± 0.02 s^−1 × 10^−3
Km [1]: 4.82 ± 0.99 µM
SMILES: CC(C)(COP(=O)(O)OP(=O)(O)OC[C@H]1O[C@@H](n2cnc3c(N)ncnc32)[C@H](O)[C@@H]1OP(=O)(O)O)[C@@H](O)C(=O)NCCC(=O)NCCSC(=O)/C=C/c1ccc(O)cc1 [p-Coumaroyl-CoA]

binding to CHIL1 protein (in words) [2]: no such binding could be detected
SMILES: COc1cc(O)c(CC=C(C)C)c(O)c1C(=O)/C=C/c1ccc(O)cc1 [XN, 3′-prenyl-6′-O-methylchalconaringenin]

Kd [2]: 3.45 µM
ΔTmmax [2]: 3.55 °C
SMILES: CCCCCCCCCCCCCC(=O)O [myristic acid]

ΔTmmax [2]: 5.0 °C
SMILES: CCCCCCCCCCCC(=O)O [lauric acid]

binding to CHIL1 protein (in words) [2]: no such binding could be detected
SMILES: O=C1C[C@@H](c2ccc(O)cc2)Oc2cc(O)cc(O)c21 [N, naringenin]
